Source: paper PMC5469400 (Drug Metabolism and Disposition, 2017)

Tests used:
[1] = DCF clearance / PK in the LiverChip, one-compartment model; type: in vitro ADME; settings: human
[2] = system: coculture of hepatocytes and Kupffer cells (10:1); test: Extrapolation of in vitro DCF clearance to predicted hepatic clearance; type: in vitro ADME, human
[3] = system: primary hepatocyte–Kupffer cell cocultures; test: WST-1 cell viability in the LiverChip, repeat dosing; type: cell-based; settings: Homo sapiens, read-out: IC50 (cell viability, WST-1)
Summary of the method: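 Perfused LiverChip cocultures of cryopreserved primary human hepatocytes and Kupffer cells (10:1, 600,000 cells/well; post-thaw viability >85%). Test compound in DMSO (0.5% v/v final) dosed from day 5. Medium and fresh compound replaced every 48 h. Viability measured by WST-1; mean of two replicates.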

[4] = system: primary human hepatocyte and Kupffer cell cocultures; test: LDH release in the LiverChip; type: cell-based
Summary of the method: (§1)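 Cryopreserved primary human hepatocytes and Kupffer cells (10:1, 600,000 cells/well) were cocultured in perfused LiverChip scaffolds (1.0 µl/s), with hydrocortisone-containing (100 nM) WEM from day 3. Test compound in DMSO (0.5% v/v final) was given from day 5 and redosed at each 48-hour medium change, ±LPS 1 µg/ml. Medium was sampled 48 hours after each dose for albumin (ELISA) and LDH activity; n = 3, S.D.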

[5] = system: primary human hepatocyte and Kupffer cell cocultures; test: Albumin secretion; type: cell-based; settings: high DCF concentrations (>50×), measured 48 hours after each dose
Summary of the method: as §1

[6] = system: bile acid production in 3D liver coculture; test: Bile acids in culture medium by LC-MS; type: cell-based, human; settings: for level of GCA after 48 h / level of cholic acid after 48 h / level of glycochenodeoxycholic acid 3-glucuronide after 48 h / level of glycochenodeoxycholic acid after 48 h / level of taurocholic acid after 48 h: 0 μM DCF = 100, relative EIC
Summary of the method: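 Perfused LiverChip cocultures of cryopreserved primary human hepatocytes and Kupffer cells (10:1, 600,000 cells/well) in WEM with 100 nM hydrocortisone. Test compound in DMSO (0.5% v/v final) or LPS 1 µg/ml added from day 5, refreshed at 48 h medium changes. d5-GCA internal standard added before extraction. Bile acids in medium at 48 h by accurate MS peak area (EIC%) relative to vehicle = 100. Mean of two technical replicates.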

[7] = system: proteins in hepatocyte-Kupffer cell coculture medium; test: Shotgun proteomics of secreted proteins, spectral counting; type: cell-based, human; settings: 440 μM DCF
Summary of the method: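 Perfused hepatocyte–Kupffer cell coculture medium was collected from control and 440 μM test compound cultures on days 5 and 7 and depleted of albumin. Proteins were taken up in 8 M urea/50 mM ABC with ProteaseMAX, reduced with DTT (56°C, 30 min) and alkylated with IAA (30 min, room temperature, dark). Fractions were cleaned on C18, analysed by shotgun LC-MS/MS and quantified by spectral counting.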

[8] = system: acute phase proteins (APPs); test: iTRAQ 8plex quantitation of acute phase proteins in conditioned medium; type: cell-based, human; settings: day 7; normalized to untreated control; drug 440 μM DCF, LPS 1 µg/ml
Summary of the method: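 Day 7 conditioned medium from perfused human hepatocyte–Kupffer cell cocultures treated with test compound (440 μM), LPS (1 µg/ml) or both. Albumin depleted; 100 μg protein reduced (2 mM TCEP, 37°C, 30 min), blocked (10 mM MMTS, 1 h) and trypsin-digested (1:40 w/w, 37°C overnight). Peptides iTRAQ-8plex labelled (3 h, RT), then C18-cleaned. Values are ln2 ratios versus untreated control (combined treatment versus LPS).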

[9] = wells in the absence of cells, concentration monitored over 24 hours
[10] = cited from earlier work

O=C(O)Cc1ccccc1Nc1c(Cl)cccc1Cl [DCF, diclofenac]
half-life at 4.4 µM [1]: 14.6 h
underprediction of predicted CLh versus in vivo plasma clearance [2]: < 7 fold
IC50 [3]: 227 µM
LDH release ([4]; high DCF concentrations (>50×), measured 48 hours after each dose): became more pronounced after the second dose
albumin secretion [5]: declined after a single dose
DCF-induced toxicity as assessed by suppression of GCA production ([6]; 0, 44, 110, 220 and 440 µM DCF): continuous dose-response relationship
level of GCA after 48 h ([6]; 110 μM DCF): 57%
level of cholic acid after 48 h ([6]; 110 μM DCF): 66%
level of glycochenodeoxycholic acid 3-glucuronide after 48 h ([6]; 110 μM DCF): 69%
level of glycochenodeoxycholic acid after 48 h ([6]; 110 μM DCF): 50%
level of taurocholic acid after 48 h ([6]; 110 μM DCF): 77%
level of GCA after 48 h ([6]; 440 μM DCF): 2%
level of cholic acid after 48 h ([6]; 440 μM DCF): 12%
level of glycochenodeoxycholic acid 3-glucuronide after 48 h ([6]; 440 μM DCF): 14%
level of glycochenodeoxycholic acid after 48 h ([6]; 440 μM DCF): 15%
level of taurocholic acid after 48 h ([6]; 440 μM DCF): 10%
number of proteins different between control and DCF-treated samples ([7]; day 5): 13 proteins
number of additional proteins elevated, not identified in the control ([7]; day 7): 68 proteins
ln2 iTRAQ value, Haptoglobin [8]: 0.5
ln2 iTRAQ value, α1 antiproteinase [8]: 1.0
ln2 iTRAQ value, α2 macroglobulin [8]: −1.0
binding to the LiverChip components [9]: no detectable binding
in vivo plasma clearance ([10]; human, ref http://www.capkr.man.ac.uk): 3.8 ml/min per kilogram
Cmax ([10]; recommended dose of DCF in humans): 4.4 µM

lipopolysaccharide [LPS]
effect of LPS codosing on toxicity profile of DCF ([4]; gross markers of functionality and cell death, LPS 1 µg/ml): does not significantly change the toxicity profile
effect of LPS together with DCF on drug toxicity (bile acid production) ([6]; LPS alone, DCF, LPS plus DCF): synergistic effect
ln2 iTRAQ value, Amyloid β A4 protein isoform b [8]: −1.7
ln2 iTRAQ value, Angiotensinogen [8]: 3.7
ln2 iTRAQ value, Ceruloplasmin [8]: 3.8
ln2 iTRAQ value, Complement component C3 [8]: 5.1
ln2 iTRAQ value, Haptoglobin [8]: 3.8
ln2 iTRAQ value, Hypothetical protein [8]: 3.9
ln2 iTRAQ value, Leucine-rich α2-glycoprotein [8]: 2.8
ln2 iTRAQ value, Liver carboxylesterase 1 isoform a [8]: 2.4
ln2 iTRAQ value, Retinol binding protein 4 [8]: 5.0
ln2 iTRAQ value, Serum albumin [8]: 3.9
ln2 iTRAQ value, Transferrin [8]: 3.0
ln2 iTRAQ value, Transthyretin [8]: 1.3
ln2 iTRAQ value, Vitamin D binding protein [8]: 2.1
ln2 iTRAQ value, α1-acid glycoprotein 1 [8]: 7.0
ln2 iTRAQ value, α1-acid glycoprotein 2 [8]: 5.0
ln2 iTRAQ value, α1-antitrypsin [8]: 4.2
ln2 iTRAQ value, α1 antiproteinase [8]: 4.2
ln2 iTRAQ value, α2-HS glycoprotein [8]: 1.5
